Measurements as given in ChEMBL document CHEMBL2010782, “Combination of a Beta adrenoceptor modulator and a norepinephrine-serotonin uptake inhibitor for the treatment of obesity” (ACS Med Chem Lett, 2011).
Activity calls are given as the source filed them. The rule behind the calls is not given here.

Columns and labels:
Rattus norvegicus [1] = assay: Antiobesity activity in Long-Evans rat assessed as increase in lipid utilization at 10 mg/kg, po measured after 4 hrs by indirect calorimetry analysis relative to control; assay type: functional, organism-based; set-up: dose 10 mg/kg
How it was run: (§1)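 Male Long–Evans rats with diet-induced obesity on a caloric dense diet received single oral doses of 3 or 10 mg/kg, with vehicle-treated rats as controls. Respiratory quotient (lipid utilization) and energy expenditure were followed by indirect calorimetry for about 4 h. Groups were compared by ANOVA with SNK post hoc test, p < 0.05.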

Rattus norvegicus [2] = assay: Antiobesity activity in Long-Evans rat assessed as decrease in respiratory quotient at 3 to 10 mg/kg, po measured after 4 hrs by indirect calorimetry analysis relative to control; assay type: functional, organism-based; how it was run: as §1
[3] = biological target: T1, Beta-3 adrenergic receptor (Homo sapiens, UniProt P13945); assay: Agonist activity at human adrenergic beta3 receptor expressed in DHB-11 CHO cells assessed as cAMP accumulation after 20 mins by scintillation proximity assay relative to isoproterenol; assay type: functional, cell-based
Target sequence in this assay (P13945 whole entry, looked up): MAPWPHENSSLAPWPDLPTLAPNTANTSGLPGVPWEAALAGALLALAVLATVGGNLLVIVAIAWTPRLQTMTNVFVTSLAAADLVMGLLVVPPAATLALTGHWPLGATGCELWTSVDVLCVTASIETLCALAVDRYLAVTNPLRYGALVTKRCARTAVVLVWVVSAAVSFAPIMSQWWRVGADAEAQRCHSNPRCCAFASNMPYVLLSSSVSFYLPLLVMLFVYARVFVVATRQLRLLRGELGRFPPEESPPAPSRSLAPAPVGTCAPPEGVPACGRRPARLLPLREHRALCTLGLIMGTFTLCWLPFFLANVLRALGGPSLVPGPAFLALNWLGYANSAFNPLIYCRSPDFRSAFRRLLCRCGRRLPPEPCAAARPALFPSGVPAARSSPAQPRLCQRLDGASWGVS

Rattus norvegicus [4] = assay: Antiobesity activity in po dosed Long-Evans rat assessed as increase in lipid utilization measured after 4 hrs by indirect calorimetry analysis relative to control; assay type: functional, organism-based; how it was run: as §1
Rattus norvegicus [5] = assay: Antiobesity activity in po dosed Long-Evans rat assessed as increase in energy expenditure measured after 4 hrs by indirect calorimetry analysis relative to control; assay type: functional, organism-based; how it was run: as §1
[6] = biological target: Beta-3 adrenergic receptor (Rattus norvegicus) (UniProt P26255); assay: Agonist activity at rat adrenergic beta3 receptor expressed in DHB-11 CHO cells assessed as cAMP accumulation after 20 mins by scintillation proximity assay relative to isoproterenol; assay type: functional, cell-based
[7] = biological target: T2, Beta-2 adrenergic receptor (Homo sapiens, UniProt P07550); assay: Agonist activity at human adrenergic beta2 receptor expressed in DHB-11 CHO cells assessed as cAMP accumulation after 20 mins by scintillation proximity assay relative to isoproterenol; assay type: functional, cell-based
How it was run: (§2)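 Whole-cell functional assay in transfected CHO cells expressing the human receptor, read as stimulated cAMP accumulation. Values are reported as the geometric mean ± standard deviation, with the number of runs (n) given.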
Target sequence in this assay (P07550 whole entry, looked up): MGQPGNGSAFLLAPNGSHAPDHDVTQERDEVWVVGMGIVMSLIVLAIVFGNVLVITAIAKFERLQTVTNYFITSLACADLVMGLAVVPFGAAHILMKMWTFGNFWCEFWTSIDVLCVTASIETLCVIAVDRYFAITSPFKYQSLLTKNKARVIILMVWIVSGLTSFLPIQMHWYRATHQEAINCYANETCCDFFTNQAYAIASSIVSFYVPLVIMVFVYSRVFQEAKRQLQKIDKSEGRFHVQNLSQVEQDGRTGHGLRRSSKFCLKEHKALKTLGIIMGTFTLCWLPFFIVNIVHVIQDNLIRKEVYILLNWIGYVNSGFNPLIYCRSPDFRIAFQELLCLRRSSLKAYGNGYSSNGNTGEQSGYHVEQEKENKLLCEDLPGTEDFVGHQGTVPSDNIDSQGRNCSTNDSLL

[8] = biological target: T3, Beta-1 adrenergic receptor (Homo sapiens, UniProt P08588); assay: Agonist activity at human adrenergic beta1 receptor expressed in DHB-11 CHO cells assessed as cAMP accumulation after 20 mins by scintillation proximity assay relative to isoproterenol; assay type: functional, cell-based; how it was run: as §2
Target sequence in this assay (P08588 whole entry, looked up): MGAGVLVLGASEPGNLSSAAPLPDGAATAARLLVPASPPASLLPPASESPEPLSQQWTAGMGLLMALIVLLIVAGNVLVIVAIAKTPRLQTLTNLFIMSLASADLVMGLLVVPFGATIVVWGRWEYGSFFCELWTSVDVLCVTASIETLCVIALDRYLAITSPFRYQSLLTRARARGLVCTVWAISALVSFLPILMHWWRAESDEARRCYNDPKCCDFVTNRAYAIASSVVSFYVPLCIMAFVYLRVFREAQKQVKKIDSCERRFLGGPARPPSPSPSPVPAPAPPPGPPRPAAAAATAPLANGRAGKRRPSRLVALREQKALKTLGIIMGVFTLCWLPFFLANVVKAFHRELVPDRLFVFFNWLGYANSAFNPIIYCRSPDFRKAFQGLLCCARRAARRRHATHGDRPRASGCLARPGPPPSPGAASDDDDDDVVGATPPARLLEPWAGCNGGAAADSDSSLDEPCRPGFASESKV

[9] = biological target: T2, Beta-2 adrenergic receptor; assay: Displacement of [125I]Iodocyanopindolol from human adrenergic beta2 receptor expressed in insect sf9 cells by scintillation counting
Target sequence in this assay (P07550 whole entry): as the sequence (P07550 whole entry, looked up) above

[10] = biological target: T3, Beta-1 adrenergic receptor; assay: Displacement of [125I]Iodocyanopindolol from human adrenergic beta1 receptor expressed in insect sf9 cells by scintillation counting
Target sequence in this assay (P08588 whole entry): as the sequence (P08588 whole entry, looked up) above

[11] = biological target: T2, Beta-2 adrenergic receptor; assay: Agonist activity at human adrenergic beta2 receptor expressed in DHB-11 CHO cells assessed as cAMP accumulation after 20 mins by scintillation proximity assay; assay type: functional, cell-based
Target sequence in this assay (P07550 whole entry): as the sequence (P07550 whole entry, looked up) above

[12] = biological target: T1, Beta-3 adrenergic receptor; assay: Agonist activity at human adrenergic beta3 receptor expressed in DHB-11 CHO cells assessed as cAMP accumulation after 20 mins by scintillation proximity assay; assay type: functional, cell-based
Target sequence in this assay (P13945 whole entry): as the sequence (P13945 whole entry, looked up) above

[13] = biological target: T3, Beta-1 adrenergic receptor; assay: Agonist activity at human adrenergic beta1 receptor expressed in DHB-11 CHO cells assessed as cAMP accumulation after 20 mins by scintillation proximity assay; assay type: functional, cell-based
Target sequence in this assay (P08588 whole entry): as the sequence (P08588 whole entry, looked up) above

[14] = biological target: Beta-3 adrenergic receptor (Rattus norvegicus, UniProt P26255); assay: Agonist activity at rat adrenergic beta3 receptor expressed in DHB-11 CHO cells assessed as cAMP accumulation after 20 mins by scintillation proximity assay; assay type: functional, cell-based
Homo sapiens [15] = organism: Homo sapiens; assay: Inhibition of sibutramine-induced increase in diastolic blood pressure in human at 30 to 300 mg; assay type: functional, Artery
[16] = Tmax in healthy human plasma; assay type: ADME, organism-based
How it was run: (§3)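 Healthy human volunteers were dosed and plasma concentrations followed over time. Tmax was taken from the plasma profile, and terminal elimination half-life was estimated after a 60-mg dose.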

[17] = Elimination half life in healthy human at 60 mg; assay type: ADME, organism-based; conditions: in vivo, read-out: beta t1/2 (converted); how it was run: as §3
Homo sapiens [18] = organism: Homo sapiens; assay: Inhibition of sibutramine-induced increase in heart rate in human at 30 to 300 mg; assay type: functional
Homo sapiens [19] = organism: Homo sapiens; assay: Inhibition of sibutramine-induced increase in systolic blood pressure in human at 30 to 300 mg; assay type: functional, Artery

Sequence of Beta-3 adrenergic receptor (Rattus norvegicus, UniProt P26255) (P26255 whole entry): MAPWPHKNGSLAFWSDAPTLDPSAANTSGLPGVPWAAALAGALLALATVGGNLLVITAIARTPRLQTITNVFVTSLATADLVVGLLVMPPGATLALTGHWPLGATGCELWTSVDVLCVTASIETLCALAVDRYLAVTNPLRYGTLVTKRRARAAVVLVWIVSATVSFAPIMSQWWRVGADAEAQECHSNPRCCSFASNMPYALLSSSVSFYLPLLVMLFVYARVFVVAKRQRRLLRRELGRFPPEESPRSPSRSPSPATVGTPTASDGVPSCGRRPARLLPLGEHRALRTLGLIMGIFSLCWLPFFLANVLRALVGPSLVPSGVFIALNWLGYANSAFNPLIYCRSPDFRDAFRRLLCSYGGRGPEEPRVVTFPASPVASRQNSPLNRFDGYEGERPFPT
Sequence of Beta-3 adrenergic receptor (Rattus norvegicus) (P26255 whole entry): as above

Compound: CC(C)(Cc1ccc(Oc2ccc(C(N)=O)cn2)cc1)NC[C@H](O)COc1cccc2[nH]c3ccccc3c12 [listing 1 of 3 here]
- Activity (Rattus norvegicus [1]): Active
- Activity (Rattus norvegicus [2]): Active
- Emax [3]: 73.8%
- Activity (Rattus norvegicus [4]): Dose-dependent effect
- Activity (Rattus norvegicus [5]): Dose-dependent effect
- Emax [6]: 55.5%
- Emax [7]: < 10%
- Emax [8]: < 10%

Compound: CC(C)(Cc1ccc(Oc2ccc(C(N)=O)cn2)cc1)NC[C@H](O)COc1cccc2[nH]c3ccccc3c12 [listing 2 of 3 here]
- Ki [9]: 0.012 nM
- Ki [10]: 0.023 nM

Compound: CC(C)(Cc1ccc(Oc2ccc(C(N)=O)cn2)cc1)NC[C@H](O)COc1cccc2[nH]c3ccccc3c12 [listing 3 of 3 here]
- EC50 [11]: > 3160 nM
- EC50 [12]: 2.4 nM
- EC50 [13]: > 3160 nM
- EC50 [14]: 5 nM

Compound: CC(C)(Cc1ccc(Oc2ccc(C(N)=O)cn2)cc1)NC[C@H](O)COc1cccc2[nH]c3ccccc3c12 [LY377604]
- Activity (Homo sapiens [15]): 4.2 mmHg
- Tmax [16]: 2 h
- half-life [17]: 9 h
- Activity (Homo sapiens [18]): 10.5 bpm
- Activity (Homo sapiens [19]): 5.5 mmHg
